The record followed here is BindingDB's records for doi:10.1016/j.bmc.2014.09.055 (University of Arizona, 2014).

SMILES strings stand for the structures.

The EC50 is the concentration that produces a half-maximal response. Higher therefore signals lower potency in that assay.

This assay addresses Melanocortin receptor 4 (Homo sapiens, UniProt P32245). Nature of the assay: Displacement of Eu-DTPA-NDP-a-MSH chelate from human melanocortin-4 receptor expressed in HEK293 cells after 1 hr by competitive DELFIA assay. In a few lines:
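HEK293 cells stably carrying hMC4R (pcDNA3.1) were grown in DMEM plus 10% FBS, seeded at 12,000 cells/well and cultured 3 days. Whole cells were competed with unlabeled ligand against 10 nM (final) Eu-DTPA-NDP-α-MSH in binding medium (DMEM, 1 mM 1,10-phenanthroline, bacitracin, leupeptin, 0.3% BSA) for 1 h at 37 °C, in quadruplicate. EC50 and Hill slope came from variable-slope sigmoidal fits.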

Chain of Melanocortin receptor 4 (P32245 whole entry): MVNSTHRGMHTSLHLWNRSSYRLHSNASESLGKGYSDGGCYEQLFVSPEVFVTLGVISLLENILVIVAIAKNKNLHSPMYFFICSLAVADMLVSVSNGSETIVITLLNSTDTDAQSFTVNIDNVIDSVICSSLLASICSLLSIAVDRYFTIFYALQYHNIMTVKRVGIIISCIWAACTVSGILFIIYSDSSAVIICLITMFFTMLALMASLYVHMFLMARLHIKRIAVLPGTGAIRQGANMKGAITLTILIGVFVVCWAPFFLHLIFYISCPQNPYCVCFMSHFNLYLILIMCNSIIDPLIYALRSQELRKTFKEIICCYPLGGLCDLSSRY

On to `CCCC[C@H](NC(=O)CNC(=O)[C@@H]1CCCN1C(=O)CNC(=O)[C@@H]1CCCN1C(=O)CNC(=O)[C@@H]1CCCN1C(=O)CNC(=O)[C@@H]1CCCN1C(=O)CNC(=O)[C@@H]1CCCN1C(=O)CNC(=O)[C@@H]1CCCN1C(=O)CNC(=O)[C@@H]1CCCN1C(=O)CNC(=O)[C@@H]1CCCN1C(=O)CNC(=O)[C@@H]1CCCN1C(=O)CNC(=O)[C@@H]1CCCN1C(=O)CNC(=O)[C@@H]1CCCN1C(=O)CNC(=O)[C@@H]1CCCN1C(=O)[C@H](Cc1c[nH]c2ccccc12)NC(=O)[C@H](CCCNC(=N)N)NC(=O)[C@@H](Cc1ccccc1)NC(=O)[C@H](Cc1cnc[nH]1)NC(=O)[C@H](CCC(=O)O)NC(=O)[C@H](CC(C)C)NC(=O)[C@H](CO)NC(C)=O)C(=O)N[C@H]1CC(=O)NCCCC[C@@H](C(N)=O)NC(=O)[C@H](Cc2c[nH]c3ccccc23)NC(=O)[C@H](CCCNC(=N)N)NC(=O)[C@@H](Cc2ccc3ccccc3c2)NC(=O)[C@H](Cc2cnc[nH]2)NC1=O`, for which the response was half-maximal at 1.6 nM (EC50).

`CCCC[C@H](NC(=O)COCC(=O)NCCCOCCOCCOCCCNC(=O)COCC(=O)NCCCOCCOCCOCCCNC(=O)[C@H](Cc1c[nH]c2ccccc12)NC(=O)[C@H](CCCNC(=N)N)NC(=O)[C@@H](Cc1ccccc1)NC(=O)[C@H](Cc1cnc[nH]1)NC(=O)[C@H](CCC(=O)O)NC(=O)[C@H](CC(C)C)NC(=O)[C@H](CO)NC(C)=O)C(=O)N[C@H]1CC(=O)NCCCC[C@@H](C(N)=O)NC(=O)[C@H](Cc2c[nH]c3ccccc23)NC(=O)[C@H](CCCNC(=N)N)NC(=O)[C@@H](Cc2ccc3ccccc3c2)NC(=O)[C@H](Cc2cnc[nH]2)NC1=O` displayed an EC50 of 1.7 nM.
